# Screening results as filed in PubChem.
# Only some compounds are listed: those with a hit (about 3.6% of all), similar ones and a draw of the others.
# PAFAH1B2 FP inh: blocks human PAF acetylhydrolase 1b catalytic subunit 2. inhibition, % at 3.39 µM. recombinant PAFAH1B2, FP-rhodamine activity probe, fluorescence polarization. AID 492953. hit rate 1.2% among 340,000;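 active means inhibition above the mean of all tested compounds plus 3 SD, cut at about 24% in these data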
# Target sequence (P68402 whole entry, looked up): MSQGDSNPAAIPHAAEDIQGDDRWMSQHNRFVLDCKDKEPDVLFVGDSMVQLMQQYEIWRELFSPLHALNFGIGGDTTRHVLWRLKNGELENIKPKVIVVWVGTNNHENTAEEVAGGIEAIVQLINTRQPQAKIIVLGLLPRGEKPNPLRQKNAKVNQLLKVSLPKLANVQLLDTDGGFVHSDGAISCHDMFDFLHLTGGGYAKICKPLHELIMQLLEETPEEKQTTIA
# IMP-1 inhibitor: blocks Pseudomonas aeruginosa IMP-1 metallo-beta-lactamase. purified IMP-1, nitrocefin hydrolysis, epi-absorbance fluorescence. inhibition, % at 5.6 µM. hit rate 0.45% among 290,000;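 active means inhibition above the mean plus 3 SD of all compounds in the same screening run, cut at about 4.5% in these data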
#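 System: purified recombinant IMP-1 beta-lactamase. Medium: Zinc- and detergent-supplemented HEPES buffer, pH 7.1. Compound: one 5.6 µM dose […]. Schedule: 15 min preincubation plus 25 min reaction at 25 °C. Technique: Epi-absorbance fluorescence, 480 nm excitation, 530 nm emission.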
# VIM-2 inh: blocks Pseudomonas aeruginosa VIM-2 metallo-beta-lactamase; purified VIM-2, nitrocefin hydrolysis, epi-absorbance fluorescence; hit rate 0.89% among 290,000; inhibition, % at 5.6 µM;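 active means inhibition above the mean of all tested compounds plus 3 SD, cutoff set per screening run, cut at about 7.5% in these data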;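 further: red hydrolysis product quenches plate fluorescence so inhibitors raise well fluorescence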
# PAFAH1B3 FP inh: blocks human PAF acetylhydrolase 1B catalytic subunit 3; AID 492972; Q15102; recombinant PAFAH1B3, FP-rhodamine probe, fluorescence polarization; hit rate 0.28% among 340,000; inhibition, % at 3.39 µM;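 active means inhibition above the screen-wide average of all tested compounds plus 3 SD, cut at about 25% in these data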
# Target sequence (Q15102 whole entry, looked up): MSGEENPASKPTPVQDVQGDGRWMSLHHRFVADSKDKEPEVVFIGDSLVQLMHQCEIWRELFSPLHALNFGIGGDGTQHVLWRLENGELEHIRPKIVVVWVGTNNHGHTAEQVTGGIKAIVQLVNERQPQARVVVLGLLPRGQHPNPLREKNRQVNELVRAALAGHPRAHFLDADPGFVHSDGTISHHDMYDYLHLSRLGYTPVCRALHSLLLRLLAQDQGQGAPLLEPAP
# PAFAH2 inh: PAFAH2 (human) inhibition; Q99487; recombinant PAFAH2, FP-rhodamine activity probe, fluorescence polarization; inhibition, % at 3.39 µM; hit rate 0.99% among 340,000; AID 492956;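 active means inhibition above the mean over all tested compounds plus 3 SD, cut at about 30% in these data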;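 further: inhibitors block probe labeling of enzyme so polarization drops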
# pPAFAH FP inh: inhibitors of human plasma PAF acetylhydrolase (pPAFAH); recombinant pPAFAH, FP-rhodamine probe fluorescence polarization; hit rate 1.5% among 330,000; Q13093; inhibition, % at 3.39 µM;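 active means inhibition above the mean inhibition across the screen plus 3 SD, cut at about 25% in these data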;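 further: inhibitors block binding of the rhodamine activity-based probe so polarization drops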
# PAFAH2 confirm: PAFAH2 (human) inhibition, confirmed; shares compounds with PAFAH2 inh; recombinant PAFAH2, FP-rhodamine activity probe, fluorescence polarization; inhibition, % at 3.39 µM; hit rate 65% among 2,300;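 active means mean inhibition over three repeats above a set limit taken from the earlier primary screen, cut at about 30% in these data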;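 further: inhibitor blocks binding of rhodamine activity probe so polarization falls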
# Hits are given with their value; 0 = inactive; - = no result given.
SMILES,PAFAH1B2 FP inh,IMP-1 inhibitor,VIM-2 inh,PAFAH1B3 FP inh,PAFAH2 inh,pPAFAH FP inh,PAFAH2 confirm
CCCCN1C(=O)/C(=C/C=C2\SCCN2C)SC1=S,0,0,0,0,0,-,-
O=C(COC(=O)c1ccc(F)c(S(=O)(=O)N2CCOCC2)c1)NCc1ccc(F)cc1,0,-,-,0,33,0,0
CCOC(=O)c1ccc2[nH]c3c(c2c1)CCCC3,0,0,0,0,0,0,-
O=C(Nc1ccc(F)cc1)c1cc(-c2ccccn2)nc2c(Cl)cccc12,0,0,0,0,0,0,-
O=S1(=O)CCN(c2ccccc2CC(c2c[nH]c3ccccc23)c2c[nH]c3ccccc23)CC1,0,-,-,0,0,-,-
CC(=O)OCCN1C(=O)c2ccc(-c3nc4ccccc4c(=O)o3)cc2C1=O,0,-,-,0,53.4,0,45.8
O=C(COC(=O)c1cc(Br)ccc1O)Nc1ccc2c(c1)OCO2,0,-,-,0,37,0,0
COc1ccc(/C(=N/Nc2ncnc3ccccc23)C(=O)O)cc1,0,0,0,0,0,0,-
Cc1ccc(C(=O)OCC(=O)Nc2ccccc2)cc1S(=O)(=O)N1CCCCC1,0,-,-,0,50,0,36
Cc1cccc(NC(=O)COC(=O)c2ccc(C)c(S(=O)(=O)N3CCCCC3)c2)c1,0,-,-,0,42,0,38
COc1ccc(S(=O)(=O)N2CCOCC2)cc1NC(=O)CN1CCCCCC1,0,0,0,0,0,0,-
CCn1nc(NS(=O)(=O)c2cccc3nonc23)c2cc3ccc(C)cc3nc21,0,0,0,0,0,0,-
CCOc1ccccc1NC(=O)COC(=O)C(Cc1ccccc1)NC(=O)c1ccco1 (configuration not stated),0,-,-,0,0,0,-
O=C(COC(=O)c1ccco1)Nc1ccc2c(c1)OCO2,0,0,0,0,63,0,66
Cc1cc(C)c(S(=O)(=O)N2CCN(C(=O)c3cc4ccccc4oc3=O)CC2)c(C)c1,0,-,-,0,0,0,-
O=C(COc1ccc(Cl)cc1)OCC(=O)N1CCCCCC1,0,0,0,0,0,0,-
COc1ccccc1C(C)Nc1ccc(S(=O)(=O)N2CCN(C)CC2)cc1[N+](=O)[O-] (configuration not stated),0,-,-,0,0,0,-
O=C(COC(=O)c1ccc(F)cc1Cl)NC(=O)NC1CCCC1,0,-,-,0,0,0,-
CCCCOC(=O)c1ccc(NC(=O)COC(=O)c2ccc3ncsc3c2)cc1,0,-,-,0,61,0,63
N#CCC(=O)Nc1ccccc1C(=O)O,0,0,0,0,0,0,-
O=C(COC(=O)C1=COCCO1)NC1CCCCCCC1,0,0,0,0,76,0,74
Cc1ccccc1CN(C)C(=O)COC(=O)c1ccc2[nH]c(C)c(C)c2c1,0,-,-,0,51,0,31
CCN(c1ccccc1)S(=O)(=O)c1ccc(Cl)c(NC(=O)COC(=O)C2CC2C)c1 (configuration not stated),0,0,0,0,79,0,76
CCOc1cc(C2C(C#N)=C(N)Oc3n[nH]c(C)c32)ccc1OCCN1CCOCC1 (configuration not stated),0,0,0,0,0,0,-
Cc1ccc(C(=O)Nc2scc(-c3ccccc3)c2C(=O)O)cc1,0,-,-,0,0,0,-
SMILES,PAFAH1B2 FP inh,IMP-1 inhibitor,VIM-2 inh,PAFAH1B3 FP inh,PAFAH2 inh,pPAFAH FP inh,PAFAH2 confirm
CN(C)S(=O)(=O)c1cccc(NC(=O)COC(=O)/C=C/c2ccco2)c1,0,0,0,0,55,0,47
COc1cc(N)c(Cl)cc1C(=O)OCC(=O)NC1CCCC1,0,0,0,0,47.6,0,33.5
O=C(COC(=O)c1cccc(N2C(=O)C3CC=CCC3C2=O)c1)c1ccccc1 (configuration not stated),0,0,0,0,35,0,0
Nc1c(Cl)cc(Cl)cc1C(=O)OCC(=O)N1CCCC1=O,0,-,-,0,40,0,36
CC(C)(C)S(=O)N1Cc2cc(=O)n(Cc3ccccc3)c(CCO)c2[C@@H]1CCO (some centres not stated),0,-,-,0,0,-,-
O=C(COC(=O)c1ccc2c(c1)OCCO2)NCCc1ccccc1,0,-,-,0,46,0,41
CC1=C(C#N)c2nc(N)c(C#N)c(C)c2/C1=C\c1ccc(-c2ccccc2C(=O)O)o1,0,0,0,0,32,-,0
Cc1ccc(C(=O)OCC(=O)Nc2ccccc2C(F)(F)F)cc1S(=O)(=O)N1CCOCC1,0,0,0,0,63,0,57
Cc1cc(C(=O)OCC(=O)NC2CCCCC2)c(C)o1,0,0,0,0,84,0,63
Cc1c(C(=O)OCC(=O)NC2CCCCC2)oc2ccccc12,0,-,-,0,46,0,48
